Results published in ChEMBL document CHEMBL1140915, “Second-generation highly potent and selective inhibitors of the hepatitis C virus NS3 serine protease” (J Med Chem, 2009).

Legend:
[1] = Inhibition of HCV NS3 protease in absence of human serum; parameters: species or system Hepacivirus hominis
How it was run: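 Continuous enzymatic assay using NS4A-tethered single-chain HCV NS3 serine protease, without human serum. Ki* is the equilibrium constant, which includes the reversible covalent ketone–serine bond. Compounds were tested as P1 diastereomer mixtures (2:1 to 1:2) that equilibrate rapidly under assay conditions.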

Hepatitis C virus = assay: Antiviral activity against HCV assessed as inhibition of virus replication by cell based assay in absence of human serum; format: functional, Hepacivirus hominis
How it was run: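 Replicon-based cellular assay run without human serum. EC90 is the concentration that inhibits replicon replication by 90%. Compounds were tested as rapidly equilibrating P1 diastereomer mixtures.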

[2] = Selectivity for HCV NS3 protease over human neutrophil elastase
How it was run: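 Compounds were also assayed against human neutrophil elastase. Selectivity is expressed as the HNE/HCV ratio of the two enzyme potencies.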

[3] = AUC in rat at 10 mg/kg, po administered with 20% HPBCD; format: ADME, organism-based; parameters: dose 10 mg/kg, route oral; settings: plasma
[4] = AUC in monkey at 3 mg/kg, po administered with 0.4% hydroxypropyl methylcellulose; format: ADME, organism-based, Macaca mulatta; parameters: dose 3 mg/kg, route oral; settings: rhesus monkey, in vivo
[5] = AUC in dog at 3 mg/kg, po administered with 0.4% hydroxypropyl methylcellulose; format: ADME, organism-based, Canis lupus familiaris; parameters: dose 3 mg/kg, route oral; settings: in vivo
[6] = AUC in rat at 3 mg/kg, iv administered with 0.4% hydroxypropyl methylcellulose; format: ADME, organism-based; parameters: dose 3 mg/kg, route intravenous; settings: in vivo
[7] = AUC in monkey at 1 mg/kg, iv administered with 0.4% hydroxypropyl methylcellulose; format: ADME, organism-based, Macaca mulatta; parameters: dose 1 mg/kg, route intravenous; settings: rhesus monkey, in vivo
[8] = AUC in dog at 2 mg/kg, iv administered with 0.4% hydroxypropyl methylcellulose; format: ADME, organism-based, Canis lupus familiaris; parameters: dose 2 mg/kg, route intravenous; settings: in vivo
[9] = Half life in rat at 3 mg/kg, iv administered with 0.4% hydroxypropyl methylcellulose; format: ADME, organism-based; parameters: dose 3 mg/kg, route intravenous; settings: in vivo
[10] = Half life in monkey at 1 mg/kg, iv administered with 0.4% hydroxypropyl methylcellulose; format: ADME, organism-based, Macaca mulatta; parameters: dose 1 mg/kg, route intravenous; settings: rhesus monkey, in vivo
[11] = Half life in dog at 2 mg/kg, iv administered with 0.4% hydroxypropyl methylcellulose; format: ADME, organism-based, Canis lupus familiaris; parameters: dose 2 mg/kg, route intravenous; settings: in vivo
[12] = Bioavailability in rat at 10 mg/kg, po administered with 0.4% hydroxypropyl methylcellulose; format: ADME, organism-based; settings: in vivo
[13] = Bioavailability in monkey at 3 mg/kg, po administered with 0.4% hydroxypropyl methylcellulose; format: ADME, organism-based, Macaca mulatta; settings: rhesus monkey, in vivo
[14] = Bioavailability in dog at 3 mg/kg, po administered with 0.4% hydroxypropyl methylcellulose; format: ADME, organism-based, Canis lupus familiaris; settings: in vivo
[15] = Drug level in rat liver after 6 hrs; format: ADME, tissue-based; settings: read-out: Drug uptake
How it was run: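 In rat, compound level in liver was measured 6 h after dosing in 0.4% MC and reported as ng/g tissue.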

[16] = AUC in rat at 10 mg/kg, po administered with 0.4% hydroxypropyl methyl cellulose; format: ADME, organism-based; parameters: dose 10 mg/kg, route oral; settings: in vivo

Ki [1]	EC90 (Hepatitis C virus)	Ratio [2]	AUC [3]	other results	Compound
8 nM	150 nM	69000	0.44 µM·h		C=CCNC(=O)C(=O)C(CCCC)NC(=O)[C@@H]1[C@@H]2[C@H](CN1C(=O)[C@@H](NC(=O)N[C@@H](CN1C(=O)CCCC1=O)C(C)(C)C)C(C)(C)C)C2(C)C (stereo partly drawn)
4 nM	30 nM	7100	1.2 µM·h	AUC [4]: 0.1 µM·h; AUC [5]: 1.2 µM·h; AUC [6]: 1.6 µM·h; AUC [7]: 0.7 µM·h; AUC [8]: 2.2 µM·h; half-life [9]: 7.4 h; half-life [10]: 2.3 h; half-life [11]: 2.7 h; bioavailability [12]: 22%; bioavailability [13]: 4%; bioavailability [14]: 35%; concentration at 6 h [15]: 1800 ng/g; AUC [16]: 0.9 µM·h	C=CCNC(=O)C(=O)C(CC1CC1)NC(=O)[C@@H]1[C@@H]2[C@H](CN1C(=O)[C@@H](NC(=O)NC(CN1C(=O)CC(C)(C)CC1=O)C(C)(C)C)C(C)(C)C)C2(C)C (single isomer, unassigned)
2 nM	40 nM	230			C#CCCC(NC(=O)[C@@H]1[C@@H]2[C@H](CN1C(=O)[C@@H](NC(=O)NC(CN1C(=O)CC(C)(C)CC1=O)C(C)(C)C)C(C)(C)C)C2(C)C)C(=O)C(=O)NCC=C (single isomer, unassigned)
2 nM	45 nM	2400	0.45 µM·h		C=CCNC(=O)C(=O)C(CCCC)NC(=O)[C@@H]1[C@@H]2[C@H](CN1C(=O)[C@@H](NC(=O)NC(CN1C(=O)CC(C)(C)CC1=O)C(C)(C)C)C1CCCCC1)C2(C)C (single isomer, unassigned)
7 nM	30 nM	11000	0.5 µM·h		C=CCNC(=O)C(=O)C(CCC1CC1)NC(=O)[C@@H]1[C@@H]2[C@H](CN1C(=O)[C@@H](NC(=O)NC(CN1C(=O)CC(C)(C)CC1=O)C(C)(C)C)C(C)(C)C)C2(C)C (single isomer, unassigned)
4 nM	40 nM	9300	1.58 µM·h		C=CCNC(=O)C(=O)C(CCCC)NC(=O)[C@@H]1[C@@H]2[C@H](CN1C(=O)[C@@H](NC(=O)NC(CN1C(=O)CC(C)(C)CC1=O)C(C)(C)C)C(C)(C)C)C2(C)C (single isomer, unassigned)
6 nM	40 nM	9500	0.36 µM·h		C=CCNC(=O)C(=O)C(CCCC)NC(=O)[C@@H]1[C@@H]2[C@H](CN1C(=O)[C@@H](NC(=O)NC(CN1C(=O)CN(C)CC1=O)C(C)(C)C)C(C)(C)C)C2(C)C (single isomer, unassigned)
14 nM	350 nM			bioavailability [13]: 4%	CC(C)(C)NC(=O)N[C@H](C(=O)N1C[C@H]2[C@@H]([C@H]1C(=O)NC(CC1CCC1)C(=O)C(N)=O)C2(C)C)C(C)(C)C (stereo partly drawn) [BOCEPREVIR]
